Results pooled from the literature.
Protocols differ between the studies behind these lines.
CYP3A4: Cytochrome P450 3A4 (CYP3A4, Homo sapiens, UniProt P08684)
CYP1A2: Cytochrome P450 1A2 (CYP1A2, Homo sapiens, UniProt P05177)
SLCO1B1: Solute carrier organic anion transporter family member 1B1 (SLCO1B1, Homo sapiens, UniProt Q9Y6L6)

Structure (SMILES) | target | test | system | setting | measurement | result
CCCOC(=O)C1CCN(C(=O)c2ccc(N(C)Cc3cnc4nc(N)nc(N)c4n3)cc2)CC1 | CYP3A4 | enzyme activity, inhibitor, luciferase |  | 10 µM | inhibition | -10.1%
O=C(Nc1c2c(cc3c1CCC3)CCC2)NS(=O)(=O)/C=C/c1nccs1 | CYP1A2 | enzyme activity, inhibitor | human, liver microsomes | 2 µM, pH 7.4 | inhibition | 14.6%
C[C@H]1C[C@H]2[C@@H]3CCC4=CC(=O)C=C[C@]4(C)[C@@]3(Cl)[C@@H](O)C[C@]2(C)[C@@]1(O)C(=O)CO | SLCO1B1 | transporter uptake, inhibitor |  |  | IC50 | 6.7 µM
CN(CCC(=O)O)C(=O)c1ccc2c(c1)CC[C@@H]1[C@@H]2CC[C@]2(C)C(c3cncc(F)c3)=CC[C@@H]12 | SLCO1B1 | transporter uptake, inhibitor |  |  | IC50 | 3.1 µM
NC(=O)C1CCN(C(=O)c2ccc(NCc3cnc4nc(N)nc(N)c4n3)cc2)CC1 | CYP3A4 | enzyme activity, inhibitor, luciferase |  | 10 µM | inhibition | -4.54%
CC(C)(C)OC(=O)N[C@H](CSCCC(=O)NCc1cccnc1)Cc1ccccc1 | CYP3A4 | thermal stability |  |  | ΔTm | -1 °C
Nc1ccc(S(=O)(=O)Nc2ccnn2-c2ccccc2)cc1 | CYP1A2 | enzyme activity, inhibitor | human, liver microsomes | 10 µM | inhibition | -9%
CN(C(=O)n1cnc(-c2ccc[n+]([O-])c2)c1)C1CCCCC1 | SLCO1B1 | transporter uptake, inhibitor | HEK293 | 10 µg/mL | inhibition | ~20%
CC(C)(C)OC(=O)NCCCCCC(=O)NCc1cccnc1 | CYP3A4 | thermal stability |  |  | ΔTm | -0.2 °C
C=CC(=O)Nc1cc(Nc2nccc(Nc3cc(Cl)c(F)cc3C(C)(C)O)n2)c(OC)cc1N1CC[C@@H](N(C)C)C1 | CYP3A4 | enzyme activity, inhibitor | human, liver microsomes |  | IC50 | 18.2 µM
COC(=O)C1CCN(C(=O)c2cccc(NCc3cnc4nc(N)nc(N)c4n3)c2)CC1 | CYP3A4 | enzyme activity, inhibitor, luciferase |  | 10 µM | inhibition | -19.5%
